Assays:
SK-N-SH [1] = experiment: Effect on neurite outgrowth activity in human SK-N-SH cells assessed as increase in number of vericosites at 100 uM after 5 days; type: functional
How it was run: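 Human SK-N-SH cells plated at 4.7 × 10^4 cell/mL in gridded 60 mm dishes. Compound added once at culture start at 100 µM; vehicle 0.1% DMSO. Cells examined after 5 days in four areas (650 × 430 µm). Varicosity number counted per cell, 40 cells per value, mean ± sem. Compared with control by Student's t-test, P < 0.05.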

SK-N-SH [2] = experiment: Induction of neurite outgrowth in human SK-N-SH cells at 100 uM after 5 days relative to control; type: functional
How it was run: (§1)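 SK-N-SH cells were plated at 4.7 × 10^4 cell/mL in gridded 60 mm dishes. Compound was added once at the start of culture, with 0.1% DMSO vehicle as control. After 5 days, 100-300 cells in four 650 × 430 µm areas were scored for the percentage bearing neurites longer than 50 µm, expressed as % of control. Values are mean ± sem of eight sights; Student's t-test, P < 0.05.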

SK-N-SH [3] = experiment: Induction of neurite outgrowth in human SK-N-SH cells at 10 uM after 5 days relative to control; type: functional; how it was run: as §1
SK-N-SH [4] = experiment: Cytotoxicity against human SK-N-SH cells at 100 uM; type: cell-based

Compound	Activity (SK-N-SH [2]) [%]	also measured
CC(C)=CCC[C@](C)(O[C@@H]1O[C@H](CO[C@@H]2O[C@H](CO)[C@@H](O)[C@H](O)[C@H]2O)[C@@H](O)[C@H](O)[C@H]1O)[C@H]1CC[C@]2(C)[C@@H]1[C@H](O)C[C@@H]1[C@@]3(C)CC[C@H](O[C@@H]4O[C@H](CO)[C@@H](O)[C@H](O)[C@H]4O[C@@H]4O[C@H](CO)[C@@H](O)[C@H](O)[C@H]4O)C(C)(C)[C@@H]3CC[C@]12C [GINSENOSIDE RB1]	178	Activity (SK-N-SH [1]): 0.93
CC(C)=CCC[C@](C)(O[C@@H]1O[C@H](CO[C@@H]2O[C@H](CO)[C@@H](O)[C@H](O)[C@H]2O)[C@@H](O)[C@H](O)[C@H]1O)[C@H]1CC[C@]2(C)[C@@H]1[C@H](O)C[C@@H]1[C@@]3(C)CC[C@H](O[C@@H]4O[C@H](CO)[C@@H](O)[C@H](O)[C@H]4O[C@@H]4O[C@H](CO)[C@@H](O)[C@H](O)[C@H]4O[C@@H]4OC[C@@H](O)[C@H](O)[C@H]4O)C(C)(C)[C@@H]3CC[C@]12C [NOTOGINSENOSIDE FA]	147	Activity (SK-N-SH [1]): 0.53
CC(=O)OC[C@H]1O[C@@H](O[C@H]2C[C@]3(C)[C@H](C[C@@H](O)[C@@H]4[C@@H]([C@]5(C)CC[C@@H](C(C)(C)O)O5)CC[C@]43C)[C@@]3(C)CC[C@H](O)C(C)(C)[C@H]23)[C@H](O[C@@H]2OC[C@@H](O)[C@H](O)[C@H]2O)[C@@H](O)[C@@H]1O [GINSENOSIDE R2]	97	
CC(=O)OC[C@H]1O[C@@H](O[C@H]2C[C@]3(C)[C@H](C[C@@H](O)[C@@H]4[C@@H]([C@]5(C)CC[C@@H](C(C)(C)O)O5)CC[C@]43C)[C@@]3(C)CC[C@H](O)C(C)(C)[C@H]23)[C@H](O[C@@H]2O[C@H](C)[C@@H](O)[C@H](O)[C@@H]2O)[C@@H](O)[C@@H]1O [VINA-GINSENOSIDE R1]	82.2	
CC(C)(O)[C@@H]1CC[C@@](C)([C@H]2CC[C@]3(C)[C@@H]2[C@H](O)C[C@@H]2[C@@]4(C)CC[C@H](O)C(C)(C)[C@@H]4[C@@H](O[C@@H]4O[C@H](CO)[C@@H](O)[C@H](O)[C@H]4O)C[C@]23C)O1	91.4	
CC(C)=CCC[C@](C)(O[C@@H]1O[C@H](CO)[C@@H](O)[C@H](O)[C@H]1O)[C@H]1CC[C@]2(C)[C@@H]1[C@H](O)C[C@@H]1[C@@]3(C)CC[C@H](O)C(C)(C)[C@@H]3[C@@H](O[C@@H]3O[C@H](CO)[C@@H](O)[C@H](O)[C@H]3O)C[C@]12C [GINSENOSIDE RG1]	107.3	
CC(C)(O)[C@@H]1CC[C@@](C)([C@H]2CC[C@]3(C)[C@@H]2[C@H](O)C[C@@H]2[C@@]4(C)CC[C@H](O)C(C)(C)[C@@H]4[C@@H](O[C@@H]4O[C@H](CO[C@H]5O[C@H](CO)[C@@H](O)[C@H](O)[C@H]5O)[C@@H](O)[C@H](O)[C@H]4O[C@@H]4OC[C@@H](O)[C@H](O)[C@H]4O)C[C@]23C)O1	104.1	
CC(C)(O)[C@@H]1CC[C@@](C)([C@H]2CC[C@]3(C)[C@@H]2[C@H](O)C[C@@H]2[C@@]4(C)CC[C@H](O)C(C)(C)[C@@H]4[C@@H](O[C@@H]4O[C@H](CO)[C@@H](O)[C@H](O)[C@H]4O[C@@H]4OC[C@@H](O)[C@H](O)[C@H]4O)C[C@]23C)O1 [MAJONOSIDE R2]	109.6	
CC(C)=CCC[C@](C)(O[C@@H]1O[C@H](CO)[C@@H](O)[C@H](O)[C@H]1O)[C@H]1CC[C@]2(C)[C@@H]1[C@H](O)C[C@@H]1[C@@]3(C)CC[C@H](O)C(C)(C)[C@@H]3[C@@H](O[C@@H]3O[C@H](CO)[C@@H](O)[C@H](O)[C@H]3O[C@@H]3OC[C@@H](O)[C@H](O)[C@H]3O)C[C@]12C [NOTOGINSENOSIDE R1]	84.6	
CC(C)=CCC[C@](C)(O[C@@H]1O[C@H](CO[C@@H]2OC[C@@H](O)[C@H](O)[C@H]2O)[C@@H](O)[C@H](O)[C@H]1O)[C@H]1CC[C@]2(C)[C@@H]1[C@H](O)C[C@@H]1[C@@]3(C)CC[C@H](O[C@@H]4O[C@H](CO)[C@@H](O)[C@H](O)[C@H]4O[C@@H]4O[C@H](CO)[C@@H](O)[C@H](O)[C@H]4O)C(C)(C)[C@@H]3CC[C@]12C [GINSENOSIDE RB3]	228	Activity (SK-N-SH [1]): 0.8
CC(C)=CCC[C@](C)(O[C@@H]1O[C@H](CO)[C@@H](O)[C@H](O)[C@H]1O)[C@H]1CC[C@]2(C)[C@@H]1[C@H](O)C[C@@H]1[C@@]3(C)CC[C@H](O)C(C)(C)[C@@H]3[C@@H](O[C@@H]3O[C@H](CO)[C@@H](O)[C@H](O)[C@H]3O[C@@H]3O[C@H](CO)[C@@H](O)[C@H](O)[C@H]3O)C[C@]12C	96.6	
C[C@@H]1O[C@@H](O[C@H]2[C@H](O[C@H]3C[C@]4(C)[C@H](C[C@@H](O)[C@@H]5[C@@H]([C@]6(C)CC[C@@H](C(C)(C)O)O6)CC[C@]54C)[C@@]4(C)CC[C@H](O)C(C)(C)[C@H]34)O[C@H](CO)[C@@H](O)[C@@H]2O)[C@H](O)[C@H](O)[C@H]1O		Activity (SK-N-SH [3]): 103%; Activity (SK-N-SH [4]): Toxic
CC(C)=CCC[C@](C)(O[C@@H]1O[C@H](CO)[C@@H](O)[C@H](O)[C@H]1O)[C@H]1CC[C@]2(C)[C@@H]1[C@H](O)C[C@@H]1[C@@]3(C)CC[C@H](O)C(C)(C)[C@@H]3[C@@H](O[C@@H]3O[C@H](CO)[C@@H](O)[C@H](O)[C@H]3O[C@@H]3O[C@@H](C)[C@H](O)[C@@H](O)[C@H]3O)C[C@]12C [GINSENOSIDE RE]	83.5	
